From ChEMBL document CHEMBL5712903, “Limitations of current in vitro models for testing the clinical potential of epigenetic inhibitors for treatment of pediatric ependymoma” (Oncotarget, 2018)
The source made the active and inactive calls. The calls are words filed in the database; no cut-off is given here.

Assays:
[1] = target: Histone-lysine N-methyltransferase EZH2 (Homo sapiens) (UniProt Q15910); assay: Inhibition of EZH2 in human EPN9 cells assessed as increase in cell death incubated for 120 hrs by LDH release assay; type: cell-based
Procedure, shortened: (§1)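 GSK343 or vehicle was added to cells plated in 96 wells the previous day. Drug was replenished after 72 hrs, and cell death was measured by LDH release kit at 120 hrs. Each condition in triplicate, three independent repeats.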

[2] = target: Histone-lysine N-methyltransferase EZH2 (Homo sapiens) (UniProt Q15910); assay: Inhibition of EZH2 in human EPN1 cells assessed as increase in cell death incubated for 120 hrs by LDH release assay; type: cell-based; procedure, shortened: as §1
[3] = target: Histone-lysine N-methyltransferase EZH2 (Homo sapiens) (UniProt Q15910); assay: Inhibition of EZH2 in human EPN1 cells assessed as decrease in cell viability at 2.5 to 80 uM incubated for 72 hrs in presence of vorinostat by MTT assay; conditions: dose 2.5-80 µM
[4] = Cytotoxicity against human fetal NSC assessed as reduction in cell vaibility incubated for 48 hrs by alamar blue assay; conditions: human fetal neural stem cells (NSC)
[5] = target: Histone-lysine N-methyltransferase EZH2 (Homo sapiens) (UniProt Q15910); assay: Inhibition of EZH2 in human EPN9 cells assessed as increase in decitabine induced cytotoxicity at 2.5 to 80 uM measured after 96 hrs in presence of decitabine by MTT assay; type: cell-based; conditions: dose 2.5-80 µM
Procedure, shortened: (§2)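 Cells were pretreated 48 hrs with decitabine, then GSK343 was added and incubation continued for a further 96 hrs before MTT viability was read. Drugs were at a fixed ratio from single-agent IC50s (0.125–4 times IC50). Triplicates, three independent repeats, % versus vehicle.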

[6] = target: Histone-lysine N-methyltransferase EZH2 (Homo sapiens) (UniProt Q15910); assay: Inhibition of EZH2 in human BXD-1425EPN cells assessed as increase in decitabine induced cytotoxicity at 2.5 to 80 uM measured after 96 hrs in presence of decitabine by MTT assay; type: cell-based; conditions: dose 2.5-80 µM; procedure, shortened: as §2
[7] = target: Histone-lysine N-methyltransferase EZH2 (Homo sapiens) (UniProt Q15910); assay: Inhibition of EZH2 in human DKFZ-EP1 cells assessed as increase in cell death incubated for 120 hrs by LDH release assay; type: cell-based; procedure, shortened: as §1
[8] = target: Histone-lysine N-methyltransferase EZH2 (Homo sapiens) (UniProt Q15910); assay: Inhibition of EZH2 in human EPN1 cells assessed as increase in decitabine induced cytotoxicity at 2.5 to 80 uM measured after 96 hrs in presence of decitabine by MTT assay; type: cell-based; conditions: dose 2.5-80 µM; procedure, shortened: as §2
[9] = target: Histone-lysine N-methyltransferase EZH2 (Homo sapiens) (UniProt Q15910); assay: Inhibition of EZH2 in human DKFZ-EP1 cells assessed as increase in decitabine induced cytotoxicity at 2.5 to 40 uM measured after 96 hrs in presence of decitabine by MTT assay; type: cell-based; conditions: dose 2.5-40 µM; procedure, shortened: as §2
[10] = target: Histone-lysine N-methyltransferase EZH2 (Homo sapiens) (UniProt Q15910); assay: Inhibition of EZH2 in human BXD-1425EPN cells assessed as decrease in cell viability at 2.5 to 80 uM incubated for 72 hrs in presence of vorinostat by MTT assay; conditions: dose 2.5-80 µM
[11] = target: Histone-lysine N-methyltransferase EZH2 (Homo sapiens) (UniProt Q15910); assay: Inhibition of EZH2 in human BXD-1425EPN cells assessed as increase in cell death incubated for 120 hrs by LDH release assay; type: cell-based; procedure, shortened: as §1
[12] = Antiproliferative activity against human EPN1 cells assessed as reduction in cell viability incubated for 144 hrs by MTT assay; type: functional, cell-based; conditions: EPN1, 144 h
Procedure, shortened: (§3)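 Ependymoma cells were seeded in 96-well plates and left overnight, then given decitabine or DMSO vehicle. Decitabine was replenished at 24 and 48 hrs, and MTT viability was read 144 hrs after the start. BXD-1425EPN and DKFZ-EP1 were grown in DMEM with 10% FBS; EPN1, EPN8, EPN9 and EPN10 in DMEM with 15% FBS. Triplicates, three independent repeats, % viable versus vehicle; IC50 estimated from dose-response curves.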

EPN1 = assay: Induction of cell death in human EPN1 cells incubated for 144 hrs by LDH release assay; type: functional, cell-based
Procedure, shortened: (§4)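 LDH cytotoxicity kit read-out of cell death after 144 hrs of decitabine or vehicle exposure. Cells were plated in 96 wells and left overnight before dosing, with decitabine replenished at 24 and 48 hrs. Triplicates in three independent repeats. All drugs were dissolved in DMSO.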

DKFZ-EP1 = assay: Induction of cell death in human DKFZ-EP1 cells incubated for 144 hrs by LDH release assay; type: functional, cell-based; procedure, shortened: as §4
[13] = Antiproliferative activity against human EPN8 cells assessed as reduction in cell viability incubated for 144 hrs by MTT assay; type: functional, cell-based; conditions: EPN8, 144 h; procedure, shortened: as §3
[14] = Antiproliferative activity against human EPN9 cells assessed as reduction in cell viability incubated for 144 hrs by MTT assay; type: functional, cell-based; conditions: EPN9, 144 h; procedure, shortened: as §3
[15] = Antiproliferative activity against human EPN10 cells assessed as reduction in cell viability incubated for 144 hrs by MTT assay; type: functional, cell-based; conditions: EPN10, 144 h; procedure, shortened: as §3
[16] = Antiproliferative activity against human DKFZ-EP1 cells assessed as reduction in cell viability incubated for 144 hrs by MTT assay; type: functional, cell-based; conditions: DKFZ-EP1, 144 h; procedure, shortened: as §3
EPN9 = assay: Induction of cell death in human EPN9 cells incubated for 144 hrs by LDH release assay; type: functional, cell-based; procedure, shortened: as §4
[17] = Antiproliferative activity against human BXD-1425EPN cells assessed as reduction in cell viability incubated for 144 hrs by MTT assay; type: functional, cell-based; procedure, shortened: as §3
BXD-1425EPN = assay: Induction of cell death in human BXD-1425EPN cells incubated for 144 hrs by LDH release assay; type: functional, cell-based; procedure, shortened: as §4

Sequence of Histone-lysine N-methyltransferase EZH2 (Homo sapiens) (Q15910 whole entry, looked up): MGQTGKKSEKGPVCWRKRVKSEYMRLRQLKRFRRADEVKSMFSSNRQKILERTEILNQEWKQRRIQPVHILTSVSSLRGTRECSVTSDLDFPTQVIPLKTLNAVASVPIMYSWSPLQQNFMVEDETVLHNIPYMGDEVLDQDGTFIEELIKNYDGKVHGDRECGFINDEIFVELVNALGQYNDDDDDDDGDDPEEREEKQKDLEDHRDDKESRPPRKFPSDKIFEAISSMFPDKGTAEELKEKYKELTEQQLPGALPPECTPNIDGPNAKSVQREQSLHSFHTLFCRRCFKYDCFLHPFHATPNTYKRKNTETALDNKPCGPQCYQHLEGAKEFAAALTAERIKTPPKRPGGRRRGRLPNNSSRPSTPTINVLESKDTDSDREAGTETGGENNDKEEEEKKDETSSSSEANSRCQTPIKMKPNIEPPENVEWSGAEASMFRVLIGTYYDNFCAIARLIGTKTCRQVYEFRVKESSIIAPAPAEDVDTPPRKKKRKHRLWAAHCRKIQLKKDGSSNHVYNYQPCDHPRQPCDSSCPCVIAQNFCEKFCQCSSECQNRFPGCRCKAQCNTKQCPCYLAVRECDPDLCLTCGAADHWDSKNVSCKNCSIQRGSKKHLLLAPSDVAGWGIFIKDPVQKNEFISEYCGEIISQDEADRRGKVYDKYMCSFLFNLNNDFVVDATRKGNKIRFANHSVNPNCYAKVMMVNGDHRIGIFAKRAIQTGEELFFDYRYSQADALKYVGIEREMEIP

CCCc1cc(C)[nH]c(=O)c1CNC(=O)c1cc(-c2ccnc(N3CCN(C)CC3)c2)cc2c1cnn2C(C)C
inhibition [1]: Active
inhibition [2]: Active
inhibition [3]: Active
IC50 at 48 h [4]: 9 µM
inhibition [5]: inactive
inhibition [6]: inactive
inhibition [7]: Active
inhibition [8]: inactive
inhibition [9]: inactive
inhibition [10]: Active
inhibition [11]: Active

Nc1ncn([C@H]2C[C@H](O)[C@@H](CO)O2)c(=O)n1 [DECITABINE]
IC50 [12]: ≥ 50 nM
Activity (EPN1): inactive
Activity (DKFZ-EP1): inactive
IC50 [13]: 50 nM
IC50 [14]: ≥ 50 nM
IC50 [15]: ≥ 50 nM
IC50 [16]: ≥ 50 nM
Activity (EPN9): inactive
IC50 [17]: 400 nM
Activity (BXD-1425EPN): inactive

Cc1[nH]c2ccccc2c1CCNCc1ccc(/C=C/C(=O)NO)cc1 [PANOBINOSTAT]
IC50 at 48 h [4]: 0.08 µM
